Tn7 DDE FP: DD(E)-Tn7 binding inhibition, primary FP screen; P02675; FP displacement of FITC-Tn7 peptide from fibrin DD(E); 0% = median of compound wells per plate; 370,000 compounds, 0.13% hits; inhibition, % at 8.3 µM;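 active = inhibition above the mean of compounds falling within the control limits plus 3 SD of them, cut at about 14% in these data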
Target sequence (P02675 whole entry, looked up): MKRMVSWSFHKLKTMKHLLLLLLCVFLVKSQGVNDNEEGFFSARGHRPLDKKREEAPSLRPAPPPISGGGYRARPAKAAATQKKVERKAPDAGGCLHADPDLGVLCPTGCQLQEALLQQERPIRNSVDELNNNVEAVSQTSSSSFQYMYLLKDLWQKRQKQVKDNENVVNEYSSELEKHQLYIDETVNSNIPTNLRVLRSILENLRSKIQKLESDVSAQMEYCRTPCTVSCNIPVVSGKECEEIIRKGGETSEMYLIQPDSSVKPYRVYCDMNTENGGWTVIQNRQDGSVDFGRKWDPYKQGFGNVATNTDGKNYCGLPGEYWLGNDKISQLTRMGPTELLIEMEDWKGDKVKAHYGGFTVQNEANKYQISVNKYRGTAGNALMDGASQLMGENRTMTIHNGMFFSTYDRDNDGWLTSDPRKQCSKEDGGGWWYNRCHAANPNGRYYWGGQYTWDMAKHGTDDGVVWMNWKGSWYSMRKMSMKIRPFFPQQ
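system = human fibrin DD(E) protein | quantity = DD(E) 2 µM final | medium = Tris/NaCl/CaCl2 buffer, pH 7.8 | also added = labelled Tn7 tracer, 0.1 µM | compound dosing = single point at 8.3 µM | timing = compound with protein 10 min, then 3 h after probe, room temperature | signal = FP measurement | benchmarks = Aha-Tn7 high control | repeats = one replicate per compound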
HTRA1 inhibitor: blocks human HTRA1 serine peptidase; recombinant HTRA1, FP-rhodamine activity-based probe, fluorescence polarization; inhibition, % at 5.96 µM; 340,000 compounds, 0.5% hits; AID 504803; in the data active = inhibition above about 36%
TCR CD3 inh: human TCR-CD3 binding inhibition; TAMRA-labeled TCR probe fluorescence, biochemical; inhibition, % at 9.4 µM; 360,000 compounds, 0.37% hits; AID 651800;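 also: recombinant mutant TCR 2C K166C tagged with TAMRA read by polarization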
ABHD4 inh: inhibitors of mouse ABHD4; inhibition, % at 8.92 µM; AID 720543; 370,000 compounds, 0.54% hits; purified mABHD4, FP-Rh probe fluorescence polarization;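 active = inhibition exceeding the mean over every tested compound plus 3 SD, cut at about 30% in these data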
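Assay system: mABHD4 protein; medium: HEPES pH 7.0, NaCl, Pluronic buffer; dosing: 8.92 µM, single dose; schedule: 45 min + 60 min at 25 °C; signal: FP readout, ex 525 nm / em 598 nm; read-out: normalized percent inhibition of probe labeling; repeats: single replicate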
Tn6 DDE FP: disrupts Tn6 cyclic peptide binding to fibrin D-Dimer-E complex; inhibition, % at 8.3 µM; 370,000 compounds, 0.21% hits; AID 720509; Fibrin DD(E) TRITC-Tn6 fluorescence polarization displacement; P02675;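 active = inhibition above a per-campaign cutoff: mean of compounds within control limits plus 3 SD, cut at about 15% in these data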
BSA TAMRA ctr: counter-screen for TCR-CD3 interaction inhibitors: BSA probe | shares compounds with TCR CD3 inh | TAMRA-labeled BSA probe fluorescence counterscreen | inhibition, % at 9.4 µM | 1,200 compounds, 10% hits; in the data active = inhibition above about 23%
TCR-CD3 conf: confirmation of human TCR-CD3 interaction inhibitors | shares compounds with TCR CD3 inh | TAMRA-labeled TCR probe fluorescence binding assay | inhibition, % at 9.4 µM | 1,200 compounds, 48% hits | AID 652036
Tn6 DDE ctr: DD(E)-Tn6 binding inhibition, counter-screen. AID 720621. shares compounds with Tn6 DDE FP. Fibrin DD(E), TRITC-Tn6 fluorescence polarization displacement; 0% = median of compound wells, not DMSO. inhibition, % at 8.3 µM. 680 compounds, 2% hits;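 active = inhibition above the mean of test compounds lying between the control limits plus 3 SD of those, cut at about 14% in these data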
Tn6 DDE conf: confirmation of inhibitors of Tn6 binding to human fibrin DD(E); shares compounds with Tn6 DDE FP; FP displacement of TRITC-Tn6 peptide from DD(E); 0% = per-plate median of test wells; inhibition, % at 8.3 µM; 680 compounds, 10% hits; AID 720631;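 active = inhibition above the mean of compounds lying within the control limits plus 3 SD, cut at about 16% in these data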
mABHD4 conf: ABHD4 (mouse) inhibition, FP confirmation; shares compounds with ABHD4 inh; purified mABHD4, FP-Rh probe fluorescence polarization; inhibition, % at 8.92 µM; 1,800 compounds, 55% hits; AID 720658;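 active = mean inhibition across replicates above the hit cutoff set in the primary screen, cut at about 30% in these data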
Large screens that a line does not name were inactive (follow-up assays come after a bar, where shown). Rows were chosen to be rich in hits. Some 1.3% of all compounds tested hit in one or more screens of this group. Rule as the data show it, unless noted: active = inhibition above about 19%; inactive = the rest.

C/C(=N\NC(=O)COc1cccc(C)c1)c1ccc2ccccc2c1O	TCR CD3 inh 28.3, ABHD4 inh 48.9 | BSA TAMRA ctr inactive | TCR-CD3 conf inactive | mABHD4 conf 45.9
COc1ccc(OCc2nnc(SCC(=O)Nc3oc(C)c4c(C)n[nH]c(=O)c34)n2C)cc1	none
COc1c(CC=C(C)C)cc(C2CC(=O)c3c(O)cc(O)cc3O2)cc1CC=C(C)C (stereo unspecified)	none
C/C(=N\NC(=O)c1cc(O)ccc1O)c1cccc(NC(=O)c2cccc(Cl)c2)c1	TCR CD3 inh 43.2, ABHD4 inh 53.7 | BSA TAMRA ctr inactive | TCR-CD3 conf inactive | mABHD4 conf 36.2
c1ccc(C2OC3c4cccc5cccc(c45)C3N2c2ccccc2)cc1 (stereo unspecified)	TCR CD3 inh 25.5, ABHD4 inh 47.8 | BSA TAMRA ctr inactive | TCR-CD3 conf inactive | mABHD4 conf inactive
CCc1nc2ccc(C(=O)NCCCN3CCN(c4ccccc4F)CC3)cc2nc1CC	none
O=C1C=CC(=O)c2c(O)c(N3CCN(CCO)CC3)c(Cl)c(O)c21	TCR CD3 inh 62.8, ABHD4 inh 35.2, Tn6 DDE FP 39.8 | BSA TAMRA ctr inactive | TCR-CD3 conf 38.8 | Tn6 DDE ctr inactive | Tn6 DDE conf inactive | mABHD4 conf 78.6
CCc1ccc(CNC(=O)c2ccc(OC3CCN(C(=O)COC)CC3)cc2)nc1	none
N#C/C(=C\c1cc(O)c(O)c(O)c1)C(N)=O	TCR CD3 inh 31.7, ABHD4 inh 38.5 | BSA TAMRA ctr inactive | TCR-CD3 conf inactive | mABHD4 conf inactive
O=C1C(=Cc2ccco2)CCC1=Cc1ccco1	TCR CD3 inh 45.4, ABHD4 inh 30.5 | BSA TAMRA ctr inactive | TCR-CD3 conf inactive | mABHD4 conf inactive
O=C(CSc1cccc2cccnc12)N/N=C/c1cccc(O)c1	none
CCN1C(=O)/C(=C2\SC(=S)N(NC(=O)c3ccccc3O)C2=O)c2ccccc21	TCR CD3 inh 31.4, ABHD4 inh 31.4 | BSA TAMRA ctr inactive | TCR-CD3 conf inactive | mABHD4 conf 73.1
CCCCOCCOCCOCCCC	none
O=c1oc2ccc(Cl)cc2cc1-c1ccccc1	none
CCS(=O)(=O)N1CCN(C2CCC(c3ccccc3)CC2)CC1 (stereo unspecified)	none (no result: Tn7 DDE FP, TCR CD3 inh, ABHD4 inh, Tn6 DDE FP)
O=C(Nc1nccs1)C1CC=CCC1 (stereo unspecified)	none
O=C(CSC1CS(=O)(=O)c2cc([N+](=O)[O-])ccc21)NNC(=O)c1ccc(Cl)cc1 (stereo unspecified)	none
Cc1ccccc1NC(=S)N/N=C/c1ccc(O)cc1O	TCR CD3 inh 20.1, ABHD4 inh 34.1 | BSA TAMRA ctr inactive | TCR-CD3 conf inactive | mABHD4 conf inactive
O=C(N/N=C/c1cccc([N+](=O)[O-])c1)c1c[nH]c2ccccc12	none
CCCOc1ccc(/C=N/NC(=S)Nc2ccccc2[N+](=O)[O-])c(O)c1	TCR CD3 inh 27.3, ABHD4 inh 39.2 (no result: HTRA1 inhibitor) | BSA TAMRA ctr inactive | TCR-CD3 conf inactive | mABHD4 conf 36.2
O=C1C=CC(=O)c2c(O)c(N3CCN(CCOCCO)CC3)c(Br)c(O)c21	TCR CD3 inh 75.3, ABHD4 inh 46.4, Tn6 DDE FP 31.4 | BSA TAMRA ctr inactive | TCR-CD3 conf 48.3 | mABHD4 conf 72.2
O=C1CC(c2ccco2)CC2=C1C=Nc1ccccc1N2 (stereo unspecified)	none
O=C(COC(=O)c1c2c(nc3ccccc13)/C(=C/c1ccco1)CC2)NC1CCCC1	HTRA1 inhibitor 59.9, TCR CD3 inh 22.7, ABHD4 inh 50.8 | BSA TAMRA ctr inactive | TCR-CD3 conf inactive | mABHD4 conf inactive
